Assay results from article PMC7245552 (Cell chemical biology, 2020).
One block for each molecule: values may come before it.

What was measured:
K2P2.1 I110D = molecular target: T1, K2P2.1 I110D (Mus musculus, UniProt P97438, I125D); test: TEVC recordings in Xenopus oocytes, K2P2.1 I110D; assay type: cell-based, Murine
T1 sequence (P97438 1-411 isoform P97438-2 I110D): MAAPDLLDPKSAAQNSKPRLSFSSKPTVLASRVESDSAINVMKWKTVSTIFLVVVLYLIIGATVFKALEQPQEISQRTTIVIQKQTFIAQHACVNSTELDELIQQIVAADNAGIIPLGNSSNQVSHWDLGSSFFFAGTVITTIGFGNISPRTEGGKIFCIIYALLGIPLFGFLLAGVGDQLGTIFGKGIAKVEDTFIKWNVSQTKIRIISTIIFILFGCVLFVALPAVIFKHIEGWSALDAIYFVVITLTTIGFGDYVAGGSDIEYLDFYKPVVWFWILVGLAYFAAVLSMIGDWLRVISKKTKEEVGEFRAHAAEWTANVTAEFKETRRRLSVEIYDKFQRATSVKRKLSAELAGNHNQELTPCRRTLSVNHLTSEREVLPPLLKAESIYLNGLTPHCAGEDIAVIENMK

K2P2.1 (TREK-1) [1] = conditions: read-out: EC50 (ML335) activation, ref Lolicato et al., 2017; cited from earlier work
K2P2.1 I110E = molecular target: T2, K2P2.1 I110E (Mus musculus, UniProt P97438, I125E); test: TEVC recordings in Xenopus oocytes, K2P2.1 I110E; assay type: cell-based, Murine; conditions: K2P2.1 I110E versus K2P2.1 I110D
T2 sequence (P97438 1-411 isoform P97438-2 I110E): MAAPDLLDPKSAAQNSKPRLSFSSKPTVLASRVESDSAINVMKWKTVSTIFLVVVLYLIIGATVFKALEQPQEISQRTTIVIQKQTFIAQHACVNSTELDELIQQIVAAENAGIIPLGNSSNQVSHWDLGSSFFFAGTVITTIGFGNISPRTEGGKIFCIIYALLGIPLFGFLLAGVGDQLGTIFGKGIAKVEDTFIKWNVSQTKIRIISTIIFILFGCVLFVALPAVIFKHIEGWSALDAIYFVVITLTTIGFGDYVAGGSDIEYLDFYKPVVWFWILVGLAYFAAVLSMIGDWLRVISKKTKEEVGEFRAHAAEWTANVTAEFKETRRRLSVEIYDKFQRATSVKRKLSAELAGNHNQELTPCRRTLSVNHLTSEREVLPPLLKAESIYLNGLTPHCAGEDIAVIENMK
Outline: (§1)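 Murine channel cRNA (0.1–6 ng) injected into defolliculated stage V–VI X. laevis oocytes kept at 18°C in ND96 with antibiotics. TEVC 24–48 h later with constant ND96 perfusion; −80 mV hold, 500 ms ramp −140 to +50 mV. Ruthenium compounds were freshly dissolved in ND96. Block corrected for uninjected-oocyte basal current. ≥3 oocytes from ≥2 batches per point; IC50 from Hill fit, coefficient fixed −1.0.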

K2P2.1 I110D/N147D = molecular target: T3, K2P2.1 I110D/N147D (Mus musculus, UniProt P97438, I125D/N162D); test: TEVC recordings in Xenopus oocytes, K2P2.1 I110D/N147D; assay type: cell-based, Murine; conditions: I110D/N147D pair; T = 298K
T3 sequence (P97438 1-411 isoform P97438-2 I110D/N147D): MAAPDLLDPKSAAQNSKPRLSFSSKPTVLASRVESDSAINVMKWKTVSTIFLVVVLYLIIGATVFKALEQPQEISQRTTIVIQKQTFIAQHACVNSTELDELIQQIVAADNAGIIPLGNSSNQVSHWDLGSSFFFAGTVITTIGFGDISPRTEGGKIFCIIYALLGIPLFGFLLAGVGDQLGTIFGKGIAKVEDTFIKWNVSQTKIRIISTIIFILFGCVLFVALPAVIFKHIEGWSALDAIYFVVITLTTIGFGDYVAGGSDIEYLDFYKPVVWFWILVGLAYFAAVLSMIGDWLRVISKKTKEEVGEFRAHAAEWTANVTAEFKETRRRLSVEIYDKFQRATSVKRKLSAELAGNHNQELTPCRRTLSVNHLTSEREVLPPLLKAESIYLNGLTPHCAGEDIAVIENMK
Outline: (§2)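 Coupling energy was computed as ΔΔGΩ = RT lnΩ, with R=1.987 cal mol−1 deg−1 and T=298 K. Inputs were RuR inhibition measurements by TEVC in X. laevis oocytes expressing murine mutant channels: −80 mV hold, 500 ms ramp −140 to +50 mV, ND96 perfusion. IC50s came from a Hill fit with coefficient −1.0, using ≥3 oocytes from ≥2 batches per point.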

K2P2.1 I110D/N147E = molecular target: T4, K2P2.1 I110D/N147E (Mus musculus, UniProt P97438, I125D/N162E); test: TEVC recordings in Xenopus oocytes, K2P2.1 I110D/N147E; assay type: cell-based, Murine; conditions: I110D/N147E pair; T = 298K
T4 sequence (P97438 1-411 isoform P97438-2 I110D/N147E): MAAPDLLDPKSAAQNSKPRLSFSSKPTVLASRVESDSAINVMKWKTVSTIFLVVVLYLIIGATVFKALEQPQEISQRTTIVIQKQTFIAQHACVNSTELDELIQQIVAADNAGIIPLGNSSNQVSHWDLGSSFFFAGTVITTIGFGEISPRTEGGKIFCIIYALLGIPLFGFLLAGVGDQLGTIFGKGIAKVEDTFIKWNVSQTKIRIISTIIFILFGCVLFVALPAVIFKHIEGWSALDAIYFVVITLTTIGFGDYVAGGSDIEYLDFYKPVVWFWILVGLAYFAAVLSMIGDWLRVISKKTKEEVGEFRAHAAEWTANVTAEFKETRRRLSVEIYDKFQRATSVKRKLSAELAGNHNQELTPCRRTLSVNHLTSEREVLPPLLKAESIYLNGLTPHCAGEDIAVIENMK
Outline: as §2

K2P2.1 (TREK-1) [2] = molecular target: T5, K2P2.1 (TREK-1) (Mus musculus, UniProt P97438); test: TEVC recordings in Xenopus oocytes, K2P2.1; assay type: cell-based, Murine; conditions: 100 μM Ru360 applied to K2P2.1 (TREK-1)
T5 sequence (P97438 1-411 isoform P97438-2): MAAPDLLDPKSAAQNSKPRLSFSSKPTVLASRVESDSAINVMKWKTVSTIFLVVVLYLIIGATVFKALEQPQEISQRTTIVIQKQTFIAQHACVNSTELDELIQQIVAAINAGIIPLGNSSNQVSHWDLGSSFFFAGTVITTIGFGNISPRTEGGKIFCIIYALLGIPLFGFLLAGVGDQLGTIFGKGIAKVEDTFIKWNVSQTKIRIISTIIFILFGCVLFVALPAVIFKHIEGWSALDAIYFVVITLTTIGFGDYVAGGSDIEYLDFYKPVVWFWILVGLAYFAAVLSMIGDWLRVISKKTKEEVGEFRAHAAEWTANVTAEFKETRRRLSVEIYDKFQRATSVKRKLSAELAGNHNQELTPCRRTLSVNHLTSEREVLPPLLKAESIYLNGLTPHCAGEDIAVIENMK
Outline: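 Oocytes expressing murine wild-type channel were perfused with ND96 until current was stable, then with 100 μM Ru360 freshly prepared in ND96 and kept light-protected, until current stabilised again. Currents were elicited from a −80 mV hold by a 500 ms ramp −140 to +50 mV. Fractional block was corrected for basal current averaged from uninjected oocytes (n=14).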

K2P10.1 (TREK-2) = molecular target: T6, K2P10.1 (TREK-2) (Mus musculus, UniProt Q8BUW1); test: TEVC recordings in Xenopus oocytes, K2P10.1; assay type: cell-based, Murine
T6 sequence (Q8BUW1 1-535): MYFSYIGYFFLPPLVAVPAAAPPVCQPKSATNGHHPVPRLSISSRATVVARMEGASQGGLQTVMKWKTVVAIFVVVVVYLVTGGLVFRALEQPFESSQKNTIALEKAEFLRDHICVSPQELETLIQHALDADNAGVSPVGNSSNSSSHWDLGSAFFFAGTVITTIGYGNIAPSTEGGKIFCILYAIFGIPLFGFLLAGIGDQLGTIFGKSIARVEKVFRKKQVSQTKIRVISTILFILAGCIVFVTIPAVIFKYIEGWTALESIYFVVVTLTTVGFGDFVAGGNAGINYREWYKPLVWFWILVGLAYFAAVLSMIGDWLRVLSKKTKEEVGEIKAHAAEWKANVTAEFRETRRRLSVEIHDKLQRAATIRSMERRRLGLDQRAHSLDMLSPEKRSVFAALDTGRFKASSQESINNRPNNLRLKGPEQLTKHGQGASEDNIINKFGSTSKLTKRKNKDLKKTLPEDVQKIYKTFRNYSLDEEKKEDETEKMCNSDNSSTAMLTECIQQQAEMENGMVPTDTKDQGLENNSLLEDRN
Outline: as §1

crystal structure = molecular target: the molecule itself; test: crystal structure

EC50 (K2P2.1 I110D; read-out: EC50 (ML335) activation, TEVC): 11.8 ± 2.3 µM
Molecule: CS(=O)(=O)Nc1ccc(C(=O)NCc2ccc(Cl)cc2Cl)cc1 [ML335]
EC50 (K2P2.1 (TREK-1) [1]): 14.3 ± 2.7 µM

RuR inhibition fold weaker than that observed for K2P2.1 I110D (K2P2.1 I110E): ~ 50 fold
ΔΔG coupling energy, double mutant cycle analysis of RuR binding (K2P2.1 I110D/N147D): -4.1 kcal/mol
ΔΔG coupling energy, double mutant cycle analysis of RuR binding (K2P2.1 I110D/N147E): -0.3 kcal/mol
Molecule: N.N.N.N.N.N.N.N.N.N.N.N.N.N.[Cl-].[Cl-].[Cl-].[Cl-].[Cl-].[Cl-].[O-2].[O-2].[Ru+3].[Ru+3].[Ru+4] [RuR, Ruthenium Red]

Effect on channel current (K2P2.1 (TREK-1) [2]): no effect
Ru360 IC50 fold weaker than that for RuR (K2P2.1 I110D): > 10 fold
Ru360 IC50 fold weaker than that for RuR (K2P10.1 (TREK-2)): > 10 fold
Molecule: Ru360

B1: K2P2.1 (TREK-1)CRYST I110D (domain or fragment, mouse, UniProt P97438-2 21-322, looked up)
chain: SFSSKPTVLASRVESDSAINVMKWKTVSTIFLVVVLYLIIGATVFKALEQPQEISQRTTIVIQREKFLRAHPCVSDQELDELIQQIVAADNAGIIPLGASSNQVSHWDLGSSFFFAGTVITTIGFGNISPRTEGGKIFCIIYALLGIPLFGFLLAGVGDQLGTIFGKGIAKVEDTFIKWNVSQTKIRIISTIIFILFGCVLFVALPAVIFKHIEGWSALDAIYFVVITLTTIGFGDYVAGGSDIEYLDFYKPVVWFWILVGLAYFAAVLSMIGDWLRVICKKTKEAVGEFRAHAAEWTANVT
binding result (crystal structure): binds
